For data set [1], the system named is BV-2. The experiment in a line: Antiinflammatory activity in mouse BV2 cells assessed as inhibition of LPS-induced nitric oxide production incubated for 24 hrs by Griess assay. It is filed as functional, cell-based. The following applies: BV-2, 24 h. In outline:
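NO output from murine microglial BV-2 cells was stimulated with lipopolysaccharide. IC50 values were derived from the inhibition of LPS-induced NO generation, and results come from three experiments. 2-Methyl-2-thiopseudourea sulfate (SMT) was the positive control.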
Background: Nitrite, measured by Griess reagent, commonly stands in for NO production.

The subject of data set [2] is BV-2. In words: Cytotoxicity against mouse BV2 cells assessed as effect on cell survival by MTT assay. The data set is classed as cell-based. (Tetrazolium dyes change colour on reduction, which living cells bring about.)

As a reminder, the IC50 is the concentration that gives 50% inhibition.

Take `CSC(=N)N`: the IC50 in data set [1] was 2.9 µM. As to `CC(C)c1cc2c(c(O)c1O)C[C@@]1(O)CCCC(C)(C)[C@@H]1CC2`, the IC50 in data set [1] was found to be 10.6 µM. Moreover, the Activity result in data set [2] is reported as “Non-Toxic”. Take `CC1=CC[C@@H]2[C@@H]3C[C@H]1[C@@]2(C)[C@@H](O)C[C@@H]3C(C)C`: the IC50 in data set [1] is 92.9 µM. Further, the Activity entry in data set [2] is recorded as “Non-Toxic”.

With `CC(=O)O[C@H]1CC(C)(C)C2=C(O)C(=O)c3cc(C(C)C)c(O)c(O)c3[C@@]2(C)C1`, the IC50 in data set [1] worked out at 26.5 µM. For the same compound, the Activity entry in data set [2] is given as “Non-Toxic”. In the case of `CO[C@H]1O[C@H]2CC[C@@]13c1c(cc(C(C)C)c(O)c1O)CC[C@H]3C2(C)C`, in data set [1], the IC50 is over 30 µM. In addition, the Activity result in data set [2] is listed as “Non-Toxic”.

Regarding `CC(=O)O[C@H]1CC(C)(C)[C@@H]2C[C@@H]3OC[C@@]2(C1)c1c3cc(C(C)C)c(O)c1O`, in data set [1], the IC50 was over 30 µM. Besides, in data set [2], the Activity result is reported as “Non-Toxic”.

In the case of `CC(=O)OC[C@@]1(O)CC[C@@H]2[C@H]([C@H]3[C@H]1CC[C@]3(C)O)C2(C)C`, in data set [1], the IC50 amounted to 47.6 µM. Moreover, the Activity entry in data set [2] is given as “Non-Toxic”.

Consider `CC(=O)[C@H]1CC[C@@H]2[C@@H]1[C@H](C(C)C)CC[C@@]2(C)O`, for which the IC50 in data set [1] came to 38.9 µM. For the same compound, in data set [2], the Activity result is on record as “Non-Toxic”. For the compound `CC(C)C1=C[C@@]23CC[C@H]4C(C)(C)C[C@H](O)C[C@]4(CO2)C3=C(O)C1=O`, the IC50 in data set [1] turned out to be 14.8 µM. Also, in data set [2], the Activity result was “Non-Toxic”. For `CC(=O)O[C@H]1CC(C)(C)[C@@H]2CC[C@@]34C=C(C(C)C)C(=O)C(O)=C3[C@@]2(CO4)C1`, in data set [1], the IC50 worked out at 5.7 µM. Moreover, the Activity entry in data set [2] is recorded as “Non-Toxic”.

Consider `CC(C)C1=CC[C@@]2(C)[C@H](O)CC[C@](C)(O)[C@@H]2C1` [OPLODIOL], for which, in data set [1], the IC50 was 63.5 µM. Further, in data set [2], the Activity entry is recorded as “Non-Toxic”.

For the origin of these results see ChEMBL document CHEMBL4002582, “Bioactive Terpenoids from Salvia plebeia: Structures, NO Inhibitory Activities, and Interactions with iNOS” (J Nat Prod, 2016).
